STK33 inh = blocks human STK33 kinase activity; AID 2661; Q9BYT3; purified STK33, MBP phosphorylation, ADP-Glo luminescence; inhibition, % at 10 µM; actives 0.073% (n = 320,000);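 active = inhibition at or above 25%, using the most active replicate where run in duplicate; inactive = inhibition below 25%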
MEKK2 WT-MEK5 = raises or lowers MEK5 binding to wildtype human MEKK2 PB1 domain; Q9Y2U5; bead flow cytometry, Alexa488-MEK5 binding to MEKK2 WT; actives lie on both sides; binding response (% of control), % at 10 µM; actives 1.1% (n = 290,000); AID 1531; in the data active = binding response below about 67% or above about 130%
GSK3 alpha inh = inhibitors of human GSK-3 alpha kinase; P49840; ADP-Glo luminescence, 60 min; inhibition, % at 10 µM; actives 0.1% (n = 320,000); AID 2650;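 active = more than half of replicates show inhibition above 20%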;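 note: GST-tagged GSK-3 alpha with peptide substrate and 25 µM ATP; 0% = DMSO neutral wells and 100% = GW8510 positive control wells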
MEKK3 PB1 HTS = MEKK3-MEK5 PB1 interaction, increase or decrease; bead-based flow cytometry, Alexa488-MEK5 binding to MEKK3; actives lie on both sides; 0 = blocked by unlabeled MEK5, 100 = vehicle; actives 1.4% (n = 290,000); Q99759; binding response (% of control), % at 10 µM; AID 1529;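 active = binding response more than 3 SD above or below the average of its plate-row segment, actives on both sides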;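 note: Alexa488 bead fluorescence after subtracting the streptavidin-only scavenger bead signal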
MEKK2mut PB1 HTS = signal of MEK5 binding to mutant human MEKK2 PB1 domain; percent response, % at 10 µM; AID 1530; actives 0.35% (n = 290,000); bead flow cytometry, Alexa488-MEK5 binding to MEKK2 mutant; in the data active = percent response above about 24%, passing the limit was not always enough
GSK3beta inhib = blocks human GSK3beta kinase activity | GST-GSK3beta kinase, ADP-Glo luminescence, 60 min; hits give low values | actives 0.038% (n = 300,000) | activity score (negative = inhibition), % at 10 µM | P49841;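 active = more than half of replicate wells score below -50%, meaning over 50% inhibition versus plate controls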;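 note: 0% = median DMSO wells and -100% = median GW8510 positive control wells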
Target sequence (P49841 whole entry, looked up): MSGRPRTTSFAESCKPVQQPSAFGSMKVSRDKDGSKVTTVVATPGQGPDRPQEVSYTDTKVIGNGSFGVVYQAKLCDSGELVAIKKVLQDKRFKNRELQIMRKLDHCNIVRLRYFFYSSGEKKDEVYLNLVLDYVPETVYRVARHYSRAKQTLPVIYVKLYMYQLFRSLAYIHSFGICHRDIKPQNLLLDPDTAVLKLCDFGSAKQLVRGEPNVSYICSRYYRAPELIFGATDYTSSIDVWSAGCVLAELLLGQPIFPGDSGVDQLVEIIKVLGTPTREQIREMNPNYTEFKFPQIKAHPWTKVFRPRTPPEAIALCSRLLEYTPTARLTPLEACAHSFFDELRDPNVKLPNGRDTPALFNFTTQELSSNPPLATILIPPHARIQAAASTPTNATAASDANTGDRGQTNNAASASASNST
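Test system – GST-tagged human GSK3beta kinase, cell-free · Incubation – 60 min enzyme reaction, room temperature · Signal – ADP-Glo luminescence · Also added – peptide substrate and ATP at 25 µM · Controls – DMSO neutral wells and GW8510 at 20 µM as positive · Buffer or medium – Tris/MgCl2 kinase buffer · Measure – Luminescence-derived activity versus plate DMSO and GW8510 wells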
MEKK2wt confirm = raises or lowers MEK5 binding to wildtype human MEKK2, retest; shares compounds with MEKK3 PB1 HTS; binding response (% of control), % at 10 µM; actives 2.4% (n = 5,900); bead flow cytometry, Alexa488-MEK5 binding to MEKK2 WT; actives lie on both sides; in the data active = binding response below about 16% or above about 210%; inactive = in between
MEKK2mut confirm = signal of MEK5 binding to mutant human MEKK2, retest; shares compounds with MEKK3 PB1 HTS; actives 2% (n = 5,900); bead flow cytometry, Alexa488-MEK5 binding to MEKK2 mutant; percent response, % at 10 µM; in the data active = percent response mostly above about 71%, no sharp cut-off; inactive = mostly below about 38%;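 note: higher means compound restores mutant binding toward wildtype level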
MEKK3 confirm = confirmation of inhibitors of MEK5 binding to human MEKK3 | AID 1894 | binding response (% of control), % at 10 µM | actives 1.8% (n = 5,900) | bead flow cytometry, Alexa488-MEK5 binding to MEKK3; hits give low values | shares compounds with MEKK3 PB1 HTS;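 active = binding response below 72% of control, or above a set upper limit, though filed actives all read lower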;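 note: 100% = DMSO only wells and 0% = binding blocked by excess unlabeled MEK5; lower values mean stronger disruption of MEK5 binding to MEKK3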
Numbers without * were called inactive; . = no result shown; [ ] = remark or other dose. Sampled rows, rich in hits. Any-hit rate of the full collection: about 2.1%.

SMILES | STK33 inh | MEKK2 WT-MEK5 | GSK3 alpha inh | MEKK3 PB1 HTS | MEKK2mut PB1 HTS | GSK3beta inhib | MEKK2wt confirm | MEKK2mut confirm | MEKK3 confirm
COc1ccc(C(=O)NC(=S)Nc2ccc3[nH]c(=O)[nH]c3c2)c(OC)c1 | 1.1 | 98.0 | -4.1 | 99.0 | 0.0 | 4.8 | . | . | .
O=C(Nc1ccccn1)c1cc2cc([N+](=O)[O-])ccc2s1 | -0.7 | 103.0 | -1.9 | 106.0 | 79.0* | -1.5 | 105.0 | 8.0 | 106.0
Cc1ccc2cc(/C=N/Nc3nc4ccccc4[nH]3)c(Cl)nc2c1 | . | 109.0 | . | 103.0 | 5.0 | -0.6 | . | . | .
O=C(/C=C/c1ccccc1Cl)N(Cc1ccccc1)C1CCS(=O)(=O)C1 (stereo not given) | -0.1 | 103.0 | -0.8 | 138.0* | 0.0 | 0.1 | 101.0 | -2.0 | 100.0
O=C(/C=C/c1ccc(Cl)cc1)Nc1ccc(CN2CCOCC2)cc1 | 1.2 | 140.0* | -4.5 | 106.0 | 31.0 | 1.8 | 111.0 | 3.0 | 102.0
COc1cccc(OC)c1C(=O)Nc1cccc(S(=O)(=O)Nc2ccccc2Cl)c1 | 0.8 | . | 4.9 | . | . | . | . | . | .
CN(C)CCCn1c(SCC(=O)N2c3ccccc3Sc3ccccc32)nc2ccccc2c1=O | -0.5 | 166.0* | -2.1 | 103.0 | 45.0 | -5.4 | 157.0 | 25.0 | 102.0
COc1ccc(-c2csc(N(CCCN(C)C)C(=O)c3ccc(F)cc3)n2)cc1 | 0.1 | 140.0* | 1.2 | 111.0 | 25.0* | 4.0 | 124.0 | 11.0 | 102.0
CCOc1ccc(NC(=O)CN(C)C(=O)c2cc(S(=O)(=O)N(C)C)ccc2N2CCCC2)cc1OCC | -0.8 | . | -2.5 | . | . | 1.7 | . | . | .
COC(=O)/C=c1/sc2nc3ccccc3n2c1=O | 0.5 | 81.0 | -0.1 | 80.0*[inhibitor] | -15.0 | 3.3 | 98.0 | -4.0 | 98.0
O=C(Cn1cnc2ccccc21)Nc1ccc2c(c1)OCCCO2 | -0.3 | . | -3.5 | . | . | . | . | . | .
COCCNC(=O)Cn1cc(/C=C(\C#N)C(=O)NC2CCCC2)c2ccccc21 | 0.0 | 99.0 | 0.6 | 100.0 | 0.0 | -1.1 | . | . | .
CC(=O)Nc1ccc(S(=O)(=O)Nc2nnc(CC(C)(C)C)s2)cc1 | -3.5 | 110.0 | -2.6 | 118.0 | 0.0 | 1.5 | . | . | .
C=CCn1c(SCC(=O)NC2CCCCC2)nnc1-c1sc(N)nc1C | -2.0 | 3.0*[inhibitor] | -1.0 | 3.0*[inhibitor] | -13.0 | 0.3 | 97.0 | 2.0 | 104.0
Cn1cccc1C(=O)NC(=O)CSc1nnc(C2CC2)n1-c1ccccc1 | -1.4 | 122.0 | -1.7 | 127.0* | 8.0 | -0.3 | 93.0 | -4.0 | 95.0
C#CCOCCOCCOCCNc1nc(N2CCN(C(=O)[C@H](CCC(=O)O)n3cc(C(N)CC(C)C)nn3)CC2)nc(N2CCN(C(=O)[C@H](Cc3cc4ccccc4[nH]3)n3cc(C(N)[C@H](C)CC)nn3)CC2)n1 (stereo not given in full) | -1.6 | 109.0 | -2.4 | 100.0 | 3.0 | 0.6 | . | . | .
CCOC(=O)C1CCN(C(=O)CCNS(=O)(=O)c2cc(Br)cnc2N)CC1 | -1.4 | 99.0 | -1.1 | 100.0 | -3.0 | 2.0 | . | . | .
C[C@@H]1COC(=O)[C@@H](CC(=O)OC(C)(C)C)C/C=C\C[C@@H](CC(=O)N[C@H](CO)Cc2ccccc2)C(=O)N1 | -0.9 | . | -2.6 | . | . | . | . | . | .
COc1ccc(C2c3ccc4ccccc4c3Oc3ncn(CCCN(C)C)c(=N)c32)cc1 (stereo not given) | 0.7 | 202.0* | 12.7 | 111.0 | 51.0* | -11.2 | 198.0 | 55.0 | 100.0
CCN(CC)CCOC(=O)c1ccc(NC(=O)c2cn(-c3ccccc3)nc2-c2cccs2)cc1 | . | 153.0* | . | 120.0 | 8.0 | . | 250.0* | 92.0* | 114.0
COc1cc(CNCCO)cc(Cl)c1OCc1ccc(Cl)cc1Cl | 0.1 | 161.0* | 9.5 | 106.0 | 25.0 | 0.2 | 160.0 | 27.0 | 108.0
COc1cc(/C=C(\NC(=O)c2ccccc2)C(=O)NCC(=O)O)c([N+](=O)[O-])cc1OC | -0.7 | 108.0 | 1.4 | 132.0* | 0.0 | -0.9 | 109.0 | 21.0 | 111.0
CCOC(=O)c1sc2nc(CSc3ccccc3)nc(N3CCCN(C)CC3)c2c1C | 1.4 | 134.0 | 4.4 | 130.0* | 1.0 | -3.7 | 158.0 | 21.0 | 104.0
COc1cc(C(=S)N2CCOCC2)cc(OC)c1O | -1.0 | 57.0 | -1.2 | 42.0*[inhibitor] | -17.0 | 0.3 | 109.0 | 15.0 | 107.0
Cc1ccc(C(C(=O)NC2CCCCC2)N(C(=O)Cc2c[nH]c3ccccc23)c2ccccc2C)o1 (stereo not given) | -1.8 | 105.0 | 1.9 | 128.0* | 1.0 | -0.7 | 102.0 | 1.0 | 101.0
SMILES | STK33 inh | MEKK2 WT-MEK5 | GSK3 alpha inh | MEKK3 PB1 HTS | MEKK2mut PB1 HTS | GSK3beta inhib | MEKK2wt confirm | MEKK2mut confirm | MEKK3 confirm
CCOc1ccc(NC(=O)COc2nsnc2N2CCCCC2)cc1 | 0.7 | 88.0 | -0.5 | 89.0 | -6.0 | -3.0 | . | . | .
CSc1ccc(/C=N/N2CCN(Cc3ccc(Cl)cc3)CC2)cc1 | -0.8 | 4.0*[inhibitor] | -0.8 | 3.0*[inhibitor] | -46.0 | 3.8 | 105.0 | -1.0 | 103.0
CCN(CC)c1ccc(/C=N/NC(=O)C(O)(c2ccccc2)c2ccccc2)o1 | -0.5 | 95.0 | 0.1 | 75.0*[inhibitor] | 0.0 | -3.2 | 100.0 | 0.0 | 103.0
CNC(=O)C1(C)C=CCN1C(=O)c1ccccc1 (stereo not given) | 0.1 | 97.0 | 0.1 | 111.0 | 5.0 | 1.6 | . | . | .
Cc1ccc(CNc2nc(C)cs2)cc1 | -0.6 | 97.0 | -1.4 | 98.0 | -5.0 | 0.2 | . | . | .
Cn1c(CC(=O)Nc2ccc(F)cc2)c(Sc2ccccc2)c2ccccc21 | -0.4 | 122.0 | -0.1 | 104.0 | 54.0* | 2.4 | 117.0 | 5.0 | 103.0
COc1cccc(NC(=O)CSc2nc3c(sc4ccccc43)c(=O)n2CCN(C)C)c1 | 1.3 | 147.0* | -2.5 | 103.0 | 28.0 | 1.3 | 143.0 | 26.0 | 107.0
Cc1csc2ncc(C(=O)NCCc3ccccc3)c(=O)n12 | -1.5 | 105.0 | -0.7 | 100.0 | -2.0 | 0.4 | . | . | .
CC(Sc1nc2ccccc2o1)C(=O)O (stereo not given) | -0.4 | -39.0*[inhibitor] | -1.0 | -3.0*[inhibitor] | -21.0 | 3.0 | 103.0 | 3.0 | 104.0
Cc1nn(Cc2ccc(Cl)cc2)c(C)c1NC(=O)CSc1n[nH]c(C)c1[N+](=O)[O-] | 0.3 | 112.0 | -1.0 | 142.0* | 0.0 | 0.1 | 108.0 | 1.0 | 104.0
COCCCNCCOCCSc1ccc(Cl)cc1 | . | 93.0 | . | 91.0 | -2.0 | -2.6 | . | . | .
